Our source for the IC50, Activity and MTD values is ChEMBL document CHEMBL1148725, “2,2,2-Trichloro-N-({2-[2-(dimethylamino)ethyl]-1,3-dioxo-2,3-dihydro-1H-benzo[de]isoquinolin- 5-yl}carbamoyl)acetamide (UNBS3157), a novel nonhematotoxic naphthalimide derivative with potent antitumor activity” (J Med Chem, 2007).

Data set [1] in a line: Antiproliferative activity against Hs683 cells after 72 hrs by MTT assay. The format is functional, cell-based, Homo sapiens, Hs 683. A digest of the protocol: (§1)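 Cells cultured with each compound for three days; growth then read by the MTT colorimetric assay and reported as IC50 (µM).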
The subject of another data set is LoVo. Briefly: Antiproliferative activity against LoVo cells after 72 hrs by MTT assay. It counts as functional, cell-based, Homo sapiens. A digest of the protocol: as §1
The test system of data set [2] is L1210. Briefly: Antitumor activity in L1210 cells xenografted B6D2F1 mouse at 80 mg/kg, ip relative to control. The format is functional. Conditions: route intraperitoneal. A digest of the protocol: (§2)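 Mice grafted with L1210 leukaemia cells on day 0, then dosed i.p. four times weekly on days 1-4 and 8-11. Five mice per group. Outcome is %T/C, the median survival of treated over control. Kruskal-Wallis test followed by Dunn comparisons against control.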

Another data set has as its system MCF7. Description: Antiproliferative activity against MCF7 cells after 72 hrs by MTT assay. Conditions: Homo sapiens, MCF7, 72 h. It counts as functional, cell-based, Homo sapiens. A digest of the protocol:
as §1
(In general: Tetrazolium dyes change colour on reduction, which living cells bring about.)

A further data set deals with A549. Briefly: Antiproliferative activity against A549 cells after 72 hrs by MTT assay. The format is functional, cell-based, Homo sapiens. The gist of the method: as §1
Data set [3] in a line: Antiproliferative activity against U373MG cells after 72 hrs by MTT assay. The format is functional, cell-based, Homo sapiens, U-373MG ATCC. The gist of the method: as §1
Data set [4] in a line: Toxicity in ip dosed B6D2F1 mouse. The format is organism-based. Conditions: in vivo. The gist of the method:
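Acute MTD was set by a single i.p. dose to groups of three healthy female B6D2F1 mice, at 2.5, 5, 10, 20, 40, 80 and 160 mg/kg. The MTD is the dose just below the lowest dose that killed at least one mouse.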

For the next data set, the system named is HCT-15. Description: Antiproliferative activity against HCT15 cells after 72 hrs by MTT assay. The format is functional, cell-based, Homo sapiens. A digest of the protocol: as §1
In data set [5] the test system is L1210. Briefly: Antitumor activity in L1210 cells xenografted B6D2F1 mouse at 40 mg/kg, ip relative to control. It counts as functional. Conditions: route intraperitoneal. The gist of the method: as §2

pIC50: −log10 of the molar value.

In general, pIC50 refers to the IC50 on a negative log10 scale, so that one unit is a factor of ten. A lower pIC50 goes with a high IC50.

In the case of `CN(C)CCN1C(=O)c2cccc3cc(NCc4ccc5c(c4)OCO5)cc(c23)C1=O.Cl`, the pIC50 in [1] (hs 683) is 5.35; with LoVo (Homo sapiens, LoVo, 72 h), 5.43; in the data set with MCF7 it was < 5.00; in the data set with A549 (Homo sapiens, A549, 72 h), < 5.00; in data set [3] (u-373mg atcc), 5.40; with HCT-15 (Homo sapiens, HCT-15, 72 h) it was 5.35. The Activity in the data set on L1210 [2] was determined as 207%. For the same compound, the MTD in [4] is > 80 mg/kg.
With `CN(C)CCN1C(=O)c2cccc3cc(NC(=S)Nc4ccc(OC(F)(F)F)cc4)cc(c23)C1=O`, the pIC50 in data set [1] (Homo sapiens, Hs 683, 72 h) is 5.19; with LoVo (Homo sapiens, LoVo, 72 h) it was 5.40; in the data set on MCF7, 5.32; in the data set with A549 (Homo sapiens, A549, 72 h) it was 5.37; in data set [3] (Homo sapiens, U373 MG, 72 h) it was 5.44; in the data set on HCT-15 (Homo sapiens, HCT-15, 72 h), 5.23. The same compound had an Activity with L1210 [2] of 171%. In addition, the MTD in [4] worked out at 40 mg/kg.
For `CN(C)CCN1C(=O)c2cccc3cc(/N=C\c4ccc(C#N)cc4)cc(c23)C1=O`, the pIC50 was < 5.00 in data set [1] (Homo sapiens, Hs 683, 72 h); 5.39 in the data set on LoVo (Homo sapiens, LoVo, 72 h); 5.13 with MCF7; 5.11 in the data set with A549 (Homo sapiens, A549, 72 h); 5.38 in [3] (Homo sapiens, U373 MG, 72 h); 5.00 with HCT-15 (Homo sapiens, HCT-15, 72 h). In addition, in the data set on L1210 [2], the Activity was determined as 135%. Besides, the MTD in data set [4] was > 80 mg/kg.
`CCOC(=O)c1ccc(NC(=O)Nc2cc3c4c(cccc4c2)C(=O)N(CCN(C)C)C3=O)cc1`: the pIC50 in data set [1] (Homo sapiens, Hs 683, 72 h) is 5.68; in the data set on LoVo (Homo sapiens, LoVo, 72 h), 5.82; in the data set on MCF7, 5.51; in the data set with A549 (Homo sapiens, A549, 72 h), 5.80; in [3] (Homo sapiens, U373 MG, 72 h) it was 5.68; in the data set with HCT-15 (Homo sapiens, HCT-15, 72 h) it was 5.13. Also, the Activity in the data set with L1210 [2] is on record as 187%. In addition, the MTD in [4] is > 80 mg/kg.
Take `CN(C)CCN1C(=O)c2cccc3cc(NC(=O)CCCCl)cc(c23)C1=O`: the pIC50 in data set [1] (Homo sapiens, Hs 683, 72 h) is < 5.00; with LoVo (Homo sapiens, LoVo, 72 h) it was 5.00; in the data set with MCF7 it was < 5.00; in the data set with A549 (Homo sapiens, A549, 72 h), < 5.00; in data set [3] (Homo sapiens, U373 MG, 72 h) it was < 5.00; in the data set on HCT-15 (Homo sapiens, HCT-15, 72 h), < 5.00. Moreover, the Activity in the data set with L1210 [2] amounted to 164%. In addition, the MTD in [4] is > 80 mg/kg.
On to `CN(C)CCN1C(=O)c2cccc3cc(NCc4cc5c(cc4[N+](=O)[O-])OCO5)cc(c23)C1=O`, for which the values for the pIC50 (in [1] (hs 683); in the data set with LoVo (lovo); with HCT-15 (hct-15)) were < 5.00, 5.09 and < 5.00, respectively. Besides, the Activity in the data set on L1210 [2] was found to be 157%. The MTD in [4] was > 80 mg/kg.
On to `CCOC(=O)CCC(=O)Nc1cc2c3c(cccc3c1)C(=O)N(CCN(C)C)C2=O`, for which the pIC50 in data set [1] (Homo sapiens, Hs 683, 72 h) was < 5.00; in the data set with LoVo (Homo sapiens, LoVo, 72 h), < 5.00; with MCF7, < 5.00; in the data set with A549 (Homo sapiens, A549, 72 h), < 5.00; in data set [3] (Homo sapiens, U373 MG, 72 h), < 5.00; in the data set on HCT-15 (Homo sapiens, HCT-15, 72 h), < 5.00. In addition, in the data set on L1210 [2], the Activity stood at 156%. In data set [4], the MTD is > 80 mg/kg.
As for `CN(C)CCN1C(=O)c2cccc3cc(NC(=S)NCc4ccc5c(c4)OCO5)cc(c23)C1=O`, the pIC50 in data set [1] (Homo sapiens, Hs 683, 72 h) is < 5.00; in the data set with LoVo (Homo sapiens, LoVo, 72 h), < 5.00; with MCF7 it was < 5.00; in the data set on A549 (Homo sapiens, A549, 72 h), < 5.00; in data set [3] (Homo sapiens, U373 MG, 72 h) it was < 5.00; in the data set with HCT-15 (Homo sapiens, HCT-15, 72 h), < 5.00. For the same compound, the MTD in data set [4] is > 80 mg/kg.
On to `COc1cc(/C=N\c2cc3c4c(cccc4c2)C(=O)N(CCN(C)C)C3=O)cc(OC)c1OC`, for which the pIC50 in data set [1] (Homo sapiens, Hs 683, 72 h) was < 5.00; in the data set on LoVo (Homo sapiens, LoVo, 72 h) it was 5.30; with MCF7 it was < 5.00; with A549 (Homo sapiens, A549, 72 h) it was 5.17; in data set [3] (Homo sapiens, U373 MG, 72 h), 5.19; in the data set on HCT-15 (Homo sapiens, HCT-15, 72 h), < 5.00. The Activity in the data set with L1210 [2] came to 107%. In data set [4], the MTD was > 80 mg/kg.
Take `CN(C)CCN1C(=O)c2cccc3cc(NCc4ccc5c(c4)OCO5)cc(c23)C1=O`: the pIC50 in data set [1] (hs 683) is 5.01; in the data set on LoVo (lovo), 5.32; with A549 (a549), 5.07; in data set [3] (u-373mg atcc), < 5.00; with HCT-15 (hct-15), 5.09. This compound also came in with an Activity in the data set on L1210 [5] of 140%. The MTD in data set [4] is > 80 mg/kg.
For the compound `CN(C)CCN1C(=O)c2cccc3cccc(c23)C1=O`, the pIC50 in data set [1] (Homo sapiens, Hs 683, 72 h) was 5.16; in the data set on LoVo (Homo sapiens, LoVo, 72 h) it was 5.33; with MCF7, 5.00; in the data set with A549 (Homo sapiens, A549, 72 h), 5.25; in data set [3] (Homo sapiens, U373 MG, 72 h), 5.12; in the data set with HCT-15 (Homo sapiens, HCT-15, 72 h), 5.04. The same compound displayed an Activity in the data set on L1210 [2] of 156%. In addition, the MTD in data set [4] was found to be 40 mg/kg.
For `CN(C)CCN1C(=O)c2cccc3cc(NC(=O)Nc4ccc5c(c4)OCO5)cc(c23)C1=O`, the pIC50 was 5.24 in data set [1] (Homo sapiens, Hs 683, 72 h); 5.36 in the data set on LoVo (Homo sapiens, LoVo, 72 h); 5.18 with MCF7; 5.26 with A549 (Homo sapiens, A549, 72 h); 5.85 in data set [3] (Homo sapiens, U373 MG, 72 h); 5.11 with HCT-15 (Homo sapiens, HCT-15, 72 h). In addition, in the data set with L1210 [2], the Activity turned out to be 187%. For the same compound, the MTD in data set [4] is > 80 mg/kg.
